Data as given in ChEMBL document CHEMBL1150391, “Pyridinium cationic-dimer antimalarials, unlike chloroquine, act selectively between the schizont stage and the ring stage of Plasmodium falciparum” (Bioorg Med Chem, 2008).
The source made the active and inactive calls. The calls are words filed in the database; no cut-off is given here.

Columns and labels:
[1] = system: FM3A; assay: Cytotoxicity against mouse FM3A cells assessed as inhibition of increase in cell density after 48 hrs; type: cell-based
Outline: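 Mouse mammary tumor FM3A (subclone F28-7) cells kept in suspension in ES medium with 2% heat-inactivated FBS, seeded at 5 × 10⁴ cells/mL, compounds added in DMSO. 48 h, 37 °C, 5% CO2; cells counted microscopically. Duplicate wells, mean of three experiments; IC50 is the concentration giving 50% inhibition of cell-density increase versus control.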

[2] = system: Plasmodium falciparum; assay: Antimalarial activity as reduced parasitaemia after 72 hrs against chloroquine-sensitive Plasmodium falciparum FCR3 in human erythrocytes by Diff-Quick stain; type: functional, organism-based; conditions: FCR3, 72 h
Outline: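 FCR-3 grown in type A human RBCs (5% hematocrit stock culture) in RPMI 1640 with HEPES, NaHCO3, gentamicin and 10% heat-inactivated type A human serum. Assay: 0.3% parasitemia, 3% final hematocrit, DMSO compound dilutions; 72 h, 37 °C, 5% CO2/5% O2/90% N2. Parasitemia read from Diff-Quik thin films. Duplicate wells, mean of three experiments; IC50 taken from the growth-inhibition curve.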

[3] = system: Plasmodium falciparum; assay: Antimalarial activity as synchronized middle trophozoites of chloroquine-sensitive Plasmodium falciparum FCR3 in human erythrocytes at 5 uL by Diff-Quick stain; type: functional, organism-based
Outline: (§1)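 Cultures synchronized twice with 5% D-sorbitol 40 h apart (>80% rings); stage checked microscopically before dosing. Compound added at ring, middle trophozoite, late trophozoite or schizont stage; 5% erythrocytes, about 1.0% parasitemia, compound in 0.1% DMSO at 100 times the IC50. 48 h, 37 °C; medium and compound renewed at 24 h. Infection ratio counted per at least 2000 erythrocytes in Diff-Quik films every 6 h; duplicate, versus compound-free control.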

[4] = system: Plasmodium falciparum; assay: Antimalarial activity as synchronized ring-stage of chloroquine-sensitive Plasmodium falciparum FCR3 infected human erythrocytes at 5 uL by Diff-Quick stain; type: functional, organism-based; outline: as §1
[5] = system: Plasmodium falciparum; assay: Antimalarial activity as synchronized schizonts of chloroquine-sensitive Plasmodium falciparum FCR3 in human erythrocytes at 5 uL by Diff-Quick stain; type: functional, organism-based; outline: as §1
[6] = system: Plasmodium falciparum; assay: Antimalarial activity as synchronized late trophozoites of chloroquine-sensitive Plasmodium falciparum FCR3 in human erythrocytes at 5 uL by Diff-Quick stain; type: functional, organism-based; outline: as §1

Structure (SMILES)	EC50 [2] [nM]	EC50 [1] [nM]	Activity [3]	Activity [4]	Activity [5]	Activity [6]
O=C(Nc1ccc(C(F)(F)F)cc1)c1cc[n+](CCCCCCCCCC[n+]2ccc(C(=O)Nc3ccc(C(F)(F)F)cc3)cc2)cc1	33	5180				
N#Cc1ccc(NC(=O)c2cc[n+](CCCCCCCCCC[n+]3ccc(C(=O)Nc4ccc(C#N)cc4)cc3)cc2)cc1	35	42400				
O=C(Nc1ccc(Cl)cc1)c1cc[n+](CCCCCCCCCC[n+]2ccc(C(=O)Nc3ccc(Cl)cc3)cc2)cc1	8	1890				
CCCCCCNC(=O)c1cc[n+](CCCCCCCCCC[n+]2ccc(C(=O)NCCCCCC)cc2)cc1	5	10500	inactive	inactive	Active	inactive
O=C(Nc1ccccc1)c1cc[n+](CCCCCCCCCC[n+]2ccc(C(=O)Nc3ccccc3)cc2)cc1	29	42800	inactive	inactive	Active	inactive

The remaining molecules from weak to strong by EC50 [2], led by results:

EC50 [2] [nM]	Structure (SMILES)	EC50 [1] [nM]	Activity [3]	Activity [4]	Activity [5]	Activity [6]
100	CCCCNC(=O)c1cc[n+](CCCCCCCCCCCC[n+]2ccc(C(=O)NCCCC)cc2)cc1	52900				
74	O=C(Nc1ccc([N+](=O)[O-])cc1)c1cc[n+](CCCCCCCCCC[n+]2ccc(C(=O)Nc3ccc([N+](=O)[O-])cc3)cc2)cc1	5990				
39	Cc1ccc(NC(=O)c2cc[n+](CCCCCCCCCC[n+]3ccc(C(=O)Nc4ccc(C)cc4)cc3)cc2)cc1	25600				
21	O=C(Nc1ccc(F)cc1)c1cc[n+](CCCCCCCCCC[n+]2ccc(C(=O)Nc3ccc(F)cc3)cc2)cc1	27800				
15	O=C(Nc1ccc(Br)cc1)c1cc[n+](CCCCCCCCCC[n+]2ccc(C(=O)Nc3ccc(Br)cc3)cc2)cc1	1390				
12	O=C(Nc1ccc(I)cc1)c1cc[n+](CCCCCCCCCC[n+]2ccc(C(=O)Nc3ccc(I)cc3)cc2)cc1	1420				
